# SR-BI DiI inh – inhibitors of SR-BI mediated HDL lipid uptake, primary screen, ldlA[mSR-BI] cells, fluorescence, single point. Scavenger receptor class B member 1 (Mus musculus), Q61009. actives 0.96% (n = 320,000). inhibition, % at 12.5 µM. ldlA[mSR-BI] CHO cells, DiI-HDL uptake fluorescence, 3 h;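 active = mean replicate inhibition of at least 70% and a set share of replicates each scoring 70 or more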;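 note: 0% = median of neutral control wells and 100% = median of positive control wells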
# Target sequence (Q61009 whole entry, looked up): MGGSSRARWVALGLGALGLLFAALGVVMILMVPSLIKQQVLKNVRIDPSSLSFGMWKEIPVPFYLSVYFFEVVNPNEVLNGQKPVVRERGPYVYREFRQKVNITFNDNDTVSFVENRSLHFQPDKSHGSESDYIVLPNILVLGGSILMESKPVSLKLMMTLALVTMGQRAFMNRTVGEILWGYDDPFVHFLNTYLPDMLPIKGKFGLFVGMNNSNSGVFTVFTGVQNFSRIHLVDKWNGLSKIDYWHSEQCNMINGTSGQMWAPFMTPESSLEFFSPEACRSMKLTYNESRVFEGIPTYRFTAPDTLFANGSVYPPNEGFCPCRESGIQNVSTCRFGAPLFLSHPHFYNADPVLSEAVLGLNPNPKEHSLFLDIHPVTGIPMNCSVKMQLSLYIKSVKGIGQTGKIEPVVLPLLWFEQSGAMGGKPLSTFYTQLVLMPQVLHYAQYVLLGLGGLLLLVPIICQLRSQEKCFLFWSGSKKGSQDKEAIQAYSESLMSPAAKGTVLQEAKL
# SR-BI DiI-HDL act – activators of SR-BI mediated DiI-HDL uptake, primary screen, ldlA[mSR-BI] CHO cells, DiI fluorescence; 3 h; 100 = double the neutral-control signal; activation, % at 12.5 µM; actives 0.096% (n = 320,000); AID 504775, 2011;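 active = mean replicate activation of at least 60% and every replicate at or above 60%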;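 note: 0% = median plate neutral-control signal and 100% = twice that signal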
#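 System: CHO ldlA[mSR-BI] cells / Medium: HEPES-buffered (25 mM, pH 7.4) F12 plus 0.5% BSA / Probe or stimulus: labelled HDL, 10 µg/mL / Doses: single compound concentration, delivered by pin transfer / Schedule: 3 h, 37 °C / Measured by: DiI fluorescence, bottom read / Measure: cell-associated DiI fluorescence as measure of HDL uptake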
# JMJD2C inh – inhibitors of GASC-1 histone demethylase, primary screen, biochemical, fluorescence, DELFIA europium; Lysine-specific demethylase 4C (Homo sapiens), Q9H3R0; GST-JMJD2C(1-420) H3K9me3 demethylation; inhibition, % at 2.35 µM; actives 0.069% (n = 330,000);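 active = more than half of a compound's replicate wells show inhibition beyond 50%, single wells judged on their own value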;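 note: signal counts dimethyl H3K9 product captured on neutravidin plate; 0% = median of DMSO wells and 100% = 0.3 times that DMSO median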
# AHR activator – AHR activators, primary screen, cell-based, luminescence, luciferase reporter, human; Aryl hydrocarbon receptor (Homo sapiens), P35869; activation, % at 5 µM; AHR-responsive luciferase reporter cells; AID 2796, 2010; actives 2.5% (n = 320,000); in the data active = activation above about 47%;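 note: 0% = vehicle wells and 100% = reference agonist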
# FXN GAA850 act – FXN promoter activators, primary screen, cell-based, luciferase luminescence, HEK293 lucGAA850; HEK293 lucGAA850 FXN promoter luciferase reporter, 24 h; percent of 10 µM SAHA response; actives 0.56% (n = 360,000); activation, % at 6 µM; AID 540364, 2011;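 active = activation above the average of all compounds screened plus 3 SD, cutoff fixed separately per campaign, cut at about 7.5% in these data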;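 note: 0% = DMSO wells and 100% = 10 µM SAHA wells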
# * marks the source's active call; other numbers are inactive results; i = inactive; ? = inconclusive; / = no result given. This is a sample that favours compounds with a hit; in the whole collection about 3.7% have one here.
SMILES,SR-BI DiI inh,SR-BI DiI-HDL act,JMJD2C inh,AHR activator,FXN GAA850 act
CCN=c1scc(-c2ccc(F)cc2)n1/N=C/c1ccccn1,18,-18,-1,-3,8.8*
COc1ccc(NC(=O)C(=O)NCCCO)cc1Cl,-2,2,3,62*,1
Cc1ccc(C2=NNC(c3ccc(Cl)cc3)=Nc3ccccc32)o1,-17,17,1,50*,4
O=C(c1cccs1)N1CCN(c2ccc(Cl)cc2)CC1,9,-9,7,-6,1
Cc1cc(NC(=O)c2ccccc2F)n(-c2nc3ccccc3[nH]2)n1,76*,-76,7,25,3
COc1ccccc1Nc1nc(N)nc(CSc2ncccn2)n1,-16,16,-1,8,1
CS(=O)(=O)c1sc2nc(-c3cccs3)cc(-c3ccccc3)c2c1N,66,-66,13,5,5
Cc1ccccc1-c1nc2cc(Cl)ccc2o1,-1,1,3,75*,2
CCOC(=O)N1CCN(S(=O)(=O)c2ccc(C(=O)NNc3nc4cc(C)cc(C)c4s3)cc2)CC1,121*,-121,77,10,-1
CCNC(=O)CSc1nnc(-c2cc(-c3ccc(Cl)cc3)nc3ccccc23)o1,37,-37,1,50*,-2
N#C/C(=C\c1c[nH]c2ccccc12)C(=O)NC1CC1,-2,2,-1,-4,5
CC1CN(Cc2ccccc2)c2nc3c(c(=O)n(CC(N)=O)c(=O)n3C)n2C1 (stereo not drawn),-10,10,-1,1,2
Cc1ccnc(N(C(=O)c2cccs2)C(=O)c2cccs2)c1,-14,14,7,50*,5
COc1ccccc1Nc1nc(N(C)c2ccccc2)nc(N)c1[N+](=O)[O-],39,-39,-4,/,0
Cn1c(=O)c(-c2ccccc2)nc2ccccc21,13,-13,2,55*,2
Cc1nnsc1C(=O)N/N=C/c1ccccc1,9,-9,32,6,1
O=C(Nc1ccc2c(c1)OCO2)Nc1ccc(F)cc1F,17,-17,-1,24,5
O=C(NNC(=O)c1ccccc1O)c1ccc(Cl)c(S(=O)(=O)N2CCCCC2)c1,103*,-103,6,19,2
Nc1c(C(=O)N/N=C/c2ccc(Cl)cc2)cnn1-c1ccccc1,9,-9,-2,38,3
Cc1nc(N2CCC(C)CC2)c2nnn(Cc3ccccc3)c2n1,81*,-81,3,0,0
O=C(Nc1nc2cc3c(cc2s1)OCO3)C1CC1,11,-11,-3,57*,3
Cc1cc(Cl)c2cc3ccccc3cc2n1,-34,34,3,52*,0
COc1cc(/C=N/NC(=O)/C(=C\c2ccc3c(c2)OCO3)NC(=O)c2ccccc2)ccc1O,11,-11,6,69*,1
O=C(Nc1ccc(Cl)c(Cl)c1)N1CCSCC1,-320,320*,-5,3,-1
Brc1ccc2[nH]c3c(NCc4ccccn4)ncnc3c2c1,/,/,-8,78*,1
SMILES,SR-BI DiI inh,SR-BI DiI-HDL act,JMJD2C inh,AHR activator,FXN GAA850 act
O=C(Nc1ccc(OC(F)F)c(Cl)c1)c1cccc(OC(F)F)c1,67,-67,70,-7,0
CC1C(c2ccccc2)C(C#N)(C#N)C2(C#N)C(=O)NC1(N)C2C (stereo not drawn),-16,16,4,0,1
Oc1ccccc1-c1cc(-c2ccc(F)cc2)n[nH]1,21,-21,-4,74*,6
O=C(Nc1ccccc1Cl)c1ccc(-c2ccccn2)s1,11,-11,3,23,2
COc1ccc(OC)c(NC(=O)c2sc3nc(Cc4ccccc4)cc(C(F)(F)F)c3c2N)c1,71*,-71,2,3,-3
O=c1c2ccccc2cnn1Cc1ccc(Br)cc1F,/,/,0,-1,0
CC(C)(C)OC(=O)CNC(=O)c1[nH]cnc1C(=O)NC(c1ccccc1)c1ccccc1,-11,11,-5,2,0
COC(=O)/C(=C\c1ccc2c(c1)c1ccccc1n2C)NC(=O)c1ccccc1,12,-12,-5,76*,-2
COc1ccc(Nc2nc(N(C)c3ccccc3)nc(N)c2[N+](=O)[O-])cc1,-138,138*,5,0,-1
Cc1ccc(CNS(=O)(=O)c2c(C)[nH]c(=O)[nH]c2=O)cc1,-14,14,5,/,0
Cc1ccc(-c2noc(C3CCCN(C(=O)c4ccccc4Br)C3)n2)o1 (stereo not drawn),/,/,-8,5,2
Cc1cccc(NC(=O)c2c(F)c(F)c(F)c(F)c2F)c1,9,-9,?,8,1
COc1cc(/C=C\C(=O)NCc2ccc3[nH]c(C)cc3c2)cc(OC)c1OC,76*,-76,-12,2,-5
COc1cc(C(=O)OCC(=O)Nc2cc(-c3cc(C)c(C)cc3C)nn2-c2ccccc2)cc(OC)c1OC,-14,14,0,39,2
Cc1nn(C)c(Cl)c1CN1CCC(CO)(CC2CCCCO2)CC1 (stereo not drawn),6,-6,0,2,2
Cc1cccc(C(=O)NC(C)c2ccc(-n3ccnc3)cc2)c1C (stereo not drawn),11,-11,-11,44,2
Cc1noc(/C=C/c2ccco2)c1S(=O)(=O)N1CCC(C(=O)NC(C)c2ccccc2)CC1 (stereo not drawn),81*,-81,6,-2,2
CCOC(=O)c1c(C)n(C)c2cc(-c3ccc(C)cc3)c(O)cc12,37,-37,-6,12,1
O=S(=O)(Nc1ncnc2sc3c(c12)CCC3)c1ccc(Cl)s1,1,-1,34,48*,2
Cc1[nH]n(-c2ccccc2)c(=O)c1N=Nc1c(O)cc(S(=O)(=O)N(C)C)c2ccccc12,136*,-136,21,16,-1
Cc1ccc(-c2nn3c(C)nnc3s2)cc1NC(=O)c1ccc(-c2cccc(Cl)c2)o1,73*,-73,-1,/,1
Nc1ccccc1-c1nc2ccccc2[nH]1,3,-3,-20,55*,1
COc1cc(/C=C/C(O)=C/C(=O)/C=C/c2ccc(O)cc2)ccc1O,30,-30,-2,-1,-1
O=c1cc(-c2ccccc2Cl)oc2c(Br)ccc(O)c12,21,-21,6,47*,0

# Assay outcomes deposited in PubChem BioAssay by several laboratories.
